From ChEMBL document CHEMBL6134787, “Fexinidazole optimization: enhancing anti-leishmanial profile, metabolic stability and hERG safety” (RSC Med Chem, 2024)
Activity calls are given as the source filed them. No cut-off for these calls is given here.

Experiments:
Leishmania donovani [1] = assay: Antileishmanial activity against miltefosine resistant Leishmania donovani HU3MILR40 promastigotes […] assessed as inhibition of parasite growth incubated for 72 hrs by automatic microtiter plate reader analysis; format: functional, organism-based
Summary of the method: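 Promastigote (free parasite) assay: Schneider's Drosophila medium with 4 mM glutamine, 25 μg mL−1 gentamicin, 10% heat-inactivated FBS, pH 6.9, 27 °C. 1.5 × 10^5 promastigotes per well exposed to a concentration series for 72 h at 27 °C.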

[2] = Metabolic stability in rat liver S9 fraction assessed as compound remaining at 20 uM measured after 32 mins in presence of NADP and GSH by HPLC analysis; format: ADME, subcellular; settings: read-out: Stability
Summary of the method: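 Rat liver S9 (final 4 mg/mL) in 50 mM phosphate pH 7.4 with NADPH-regenerating system (0.3 mM NADP+, 5.3 mM glucose-6-phosphate, G6PDH), 10 mM MgCl2 and 5 mM EDTA. Pre-warmed 10 min at 37 °C, then 20 μM compound and 5.5 μM GSH added. Samples taken at 0, 16 and 32 min were quenched in ice-cold acetonitrile. HPLC (254/280 nm) peak area was expressed relative to 0 min.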

[3] = Metabolic stability in rat liver microsome assessed as compound remaining at 20 uM measured after 32 mins in presence of NADP and GSH by HPLC analysis; format: ADME; settings: liver microsomes, read-out: Stability
Summary of the method: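 Rat liver microsomes (final 2 mg/mL) in 50 mM phosphate pH 7.4 with 0.3 mM NADP+, 5.3 mM glucose-6-phosphate, G6PDH, 10 mM MgCl2 and 5 mM EDTA. 20 μM compound added at 37 °C. Aliquots at 0, 16 and 32 min were quenched in ice-cold acetonitrile and centrifuged. HPLC peak area at 254/280 nm was expressed relative to 0 min.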

hERG (KCNH2) [4] = biological target: T1, hERG (KCNH2) (Homo sapiens, UniProt Q12809); assay: Inhibition of human ERG stably overexpressed in HEK293 cells at 100 uM incubated for 30 mins by FLIPR assay; format: toxicity, cell-based; settings: HEK293 cells stably overexpressing hERG
Summary of the method: (§1)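 HEK-293 cells stably expressing hERG, seeded at 60 000/well and grown 24 h. Compounds were added in DMSO (final 0.5%) and incubated 30 min in the dark. After 20 s baseline, Tl+ stimulus (3 mM) was added and fluorescence (ex 485/em 535 nm) recorded for 2.5 min.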

Leishmania donovani [5] = assay: Antileishmanial activity against wild type Leishmania donovani HU3 promastigotes […] assessed as inhibition of parasite growth incubated for 72 hrs by automatic microtiter plate reader analysis; format: functional, organism-based
RAW264.7 = assay: Cytotoxicity against mouse RAW264.7 cells assessed as inhibition of cell growth incubated for 72 hrs by MTS assay; format: functional, cell-based; settings: RAW264.7, 72 h
Summary of the method: (§2)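 Cells in DMEM + 10% heat-inactivated FBS with penicillin/streptomycin at 37 °C, 5% CO2. They were seeded at 1 × 10^4/well and incubated with a concentration series for 72 h at 37 °C. Viability was read by MTS/PMS assay at 490 nm and IC50 derived.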

Leishmania amazonensis [6] = assay: Antileishmanial activity against wild type Leishmania amazonensis LV78 promastigotes […] assessed as inhibition of parasite growth incubated for 72 hrs by automatic microtiter plate reader analysis; format: functional, organism-based
Summary of the method: (§3)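 Promastigotes were grown in Schneider's medium (4 mM glutamine, gentamicin, 10% heat-inactivated FBS, pH 6.9, 27 °C). Cells were seeded at 1.5 × 10^5/well and exposed to a concentration series for 72 h at 27 °C.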

Leishmania major = assay: Antileishmanial activity against wild type Leishmania major FV1 promastigotes […] assessed as inhibition of parasite growth incubated for 72 hrs by automatic microtiter plate reader analysis; format: functional, organism-based; summary of the method: as §3
[7] = Cytotoxicity against mouse L929 cells assessed as inhibition of cell growth incubated for 72 hrs by MTS assay; format: toxicity, cell-based; summary of the method: as §2
[8] = Hepatotoxicity against mouse TAMH cells assessed as cell viability at 7.8 to 125 uM incubated for 24 to 48 hrs by MTT assay; format: toxicity, cell-based; settings: dose lower 7.8 µM, time lower 24 hrs, dose upper 125 µM, time upper 48 hrs, read-out: Activity
Summary of the method: (§4)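 TAMH mouse liver cells in FCS-free DMEM/F12 with 5% PANEXIN NTA, 10 mM nicotinamide and gentamicin. Seeded at 20 000/well and attached 24 h at 37 °C, 5% CO2. DMSO-diluted compounds were applied for 24 or 48 h. MTT was added for 4 h, formazan dissolved in DMSO and A570 read. Viability was background-corrected and expressed relative to DMSO controls; mean ± SD, ≥3 experiments.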

Leishmania braziliensis [9] = assay: Antileishmanial activity against wild type Leishmania braziliensis UA847 promastigotes […] assessed as inhibition of parasite growth incubated for 72 hrs by automatic microtiter plate reader analysis; format: functional, organism-based; summary of the method: as §3
[10] = biological target: T2, Voltage-gated inwardly rectifying potassium channel KCNH2 (Homo sapiens, UniProt Q12809); assay: Inhibition of human ERG stably overexpressed in HEK293 cells incubated for 30 mins by FLIPR assay; format: toxicity, cell-based; settings: human, hek293, 0.5 h; time 30 min
Leishmania braziliensis [11] = assay: Antileishmanial activity against wild type Leishmania braziliensis UA847 amastigotes infected in mouse peritoneal macrophage assessed as inhibition of parasite growth incubated for 72 hrs by giemsa staining based analysis; format: functional, organism-based
Summary of the method: (§5)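 Mouse peritoneal macrophages (1 × 10^5/well on coverslips, DMEM + 10% heat-inactivated FBS, penicillin/streptomycin) adhered overnight at 37 °C, 5% CO2. They were infected overnight with late-log promastigotes at a 20:1 parasite:macrophage ratio. Cells were then treated with compound for 72 h at 37 °C and Giemsa-stained. Amastigotes per 100 macrophages were counted to derive IC50; mean ± SD of 3–4 independent experiments.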

[12] = Selectivity ratio of IC50 for cytotoxicity against mouse peritoneal macrophage assessed as inhibition of cell growth to IC50 for antileishmanial activity against miltefosine resistant Leishmania donovani HU3MILR40 amastigotes infected in mouse peritoneal macrophage assessed as inhibition of parasite growth; format: toxicity, cell-based; settings: peritoneal macrophages, read-out: Ratio IC50
[13] = Cytotoxicity against mouse peritoneal macrophage assessed as inhibition of cell growth incubated for 72 hrs by giemsa staining based analysis; format: toxicity; settings: peritoneal macrophages
Leishmania amazonensis [14] = assay: Antileishmanial activity against wild type Leishmania amazonensis LV78 amastigotes infected in mouse peritoneal macrophage assessed as inhibition of parasite growth incubated for 72 hrs by giemsa staining based analysis; format: functional, organism-based; summary of the method: as §5
hERG (KCNH2) [15] = biological target: T1, hERG (KCNH2); assay: (§6) Inhibition of human ERG stably overexpressed in HEK293 cells assessed as remaining activity at 6 uM incubated for 30 mins by FLIPR assay; format: toxicity, cell-based; settings: HEK293 cells stably overexpressing hERG, read-out: Activity; summary of the method: as §1
Leishmania donovani [16] = assay: Antileishmanial activity against wild type Leishmania donovani HU3 amastigotes infected in mouse peritoneal macrophage assessed as inhibition of parasite growth incubated for 72 hrs by giemsa staining based analysis; format: functional, organism-based
Summary of the method: (§7)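 Mouse peritoneal macrophages in DMEM + 10% heat-inactivated FBS, penicillin/streptomycin; 1 × 10^5 cells per well on coverslips, adhered overnight at 37 °C, 5% CO2, non-adherent cells washed off. Infected overnight with late-log promastigotes at parasite:macrophage 40:1. Compound exposure 72 h at 37 °C; Giemsa stain, amastigotes per 100 macrophages counted, IC50 derived; means ± SD of 3–4 independent experiments.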

Leishmania donovani [17] = assay: Antileishmanial activity against miltefosine resistant Leishmania donovani HU3MILR40 amastigotes infected in mouse peritoneal macrophage assessed as inhibition of parasite growth incubated for 72 hrs by giemsa staining based analysis; format: functional, organism-based; summary of the method: as §7
Leishmania donovani [18] = assay: Antileishmanial activity against miltefosine resistant Leishmania donovani HU3MILR40 amastigotes infected in mouse peritoneal macrophage assessed as inhibition of parasite growth at 1.5 uM incubated for 72 hrs by giemsa staining based analysis; format: functional, organism-based
Summary of the method: (§8)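 Adherent mouse peritoneal macrophages on coverslips infected overnight with late-log HU3MILR40 promastigotes (40 parasites per macrophage), then exposed to compound at a single fixed concentration in DMEM + 10% FBS for 72 h at 37 °C. Giemsa-stained coverslips imaged at 1000×; amastigotes per 100 macrophages counted versus DMSO control; mean ± SD of three independent experiments, Student's t-test.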

[19] = Hepatotoxicity against human HepG2 cells assessed as reduction in cell viability at 125 uM incubated for 24 hrs by MTT assay; format: toxicity, cell-based; settings: hepg2, 24 h
Summary of the method: (§9)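 HEP-G2 cells in RPMI 1640 + 10% heat-inactivated FBS, penicillin/streptomycin. Seeded at 15 000/well and attached 24 h at 37 °C, 5% CO2. Compounds were serially diluted in DMSO, with 24 or 48 h exposure. MTT (2.5 mg/mL solution) was added for 4 h, formazan dissolved in DMSO and A570 read. Viability was background-corrected against DMSO-treated cell controls; mean ± SD, ≥3 experiments.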

[20] = biological target: T2, Voltage-gated inwardly rectifying potassium channel KCNH2; assay: as §6; format: toxicity, cell-based; settings: hek293, 0.5 h, 6 µM; summary of the method: as §1
[21] = Hepatotoxicity against mouse TAMH cells assessed as reduction in cell viability at 125 uM incubated for 24 hrs by MTT assay; format: toxicity, cell-based; summary of the method: as §4
Leishmania donovani [22] = assay: Antileishmanial activity against miltefosine resistant Leishmania donovani HU3MILR40 amastigotes infected in mouse peritoneal macrophage assessed as inhibition of parasite growth at 20 uM incubated for 72 hrs by giemsa staining based analysis; format: functional, organism-based; summary of the method: as §8
hERG (KCNH2) [23] = biological target: T1, hERG (KCNH2); assay: Inhibition of human ERG stably overexpressed in HEK293 cells assessed as remaining activity at 25 uM incubated for 30 mins by FLIPR assay; format: toxicity, cell-based; settings: HEK293 cells stably overexpressing hERG, read-out: Activity; summary of the method: as §1
[24] = Hepatotoxicity against mouse TAMH cells assessed as cell viability at 125 uM incubated for 48 hrs by MTT assay; format: toxicity, cell-based; summary of the method: as §4
[25] = Hepatotoxicity against human HepG2 cells assessed as cell viability at 125 uM incubated for 48 hrs by MTT assay; format: toxicity, cell-based; settings: hepg2, 48 h, 125 µM; summary of the method: as §9

T2 sequence (Q12809 whole entry): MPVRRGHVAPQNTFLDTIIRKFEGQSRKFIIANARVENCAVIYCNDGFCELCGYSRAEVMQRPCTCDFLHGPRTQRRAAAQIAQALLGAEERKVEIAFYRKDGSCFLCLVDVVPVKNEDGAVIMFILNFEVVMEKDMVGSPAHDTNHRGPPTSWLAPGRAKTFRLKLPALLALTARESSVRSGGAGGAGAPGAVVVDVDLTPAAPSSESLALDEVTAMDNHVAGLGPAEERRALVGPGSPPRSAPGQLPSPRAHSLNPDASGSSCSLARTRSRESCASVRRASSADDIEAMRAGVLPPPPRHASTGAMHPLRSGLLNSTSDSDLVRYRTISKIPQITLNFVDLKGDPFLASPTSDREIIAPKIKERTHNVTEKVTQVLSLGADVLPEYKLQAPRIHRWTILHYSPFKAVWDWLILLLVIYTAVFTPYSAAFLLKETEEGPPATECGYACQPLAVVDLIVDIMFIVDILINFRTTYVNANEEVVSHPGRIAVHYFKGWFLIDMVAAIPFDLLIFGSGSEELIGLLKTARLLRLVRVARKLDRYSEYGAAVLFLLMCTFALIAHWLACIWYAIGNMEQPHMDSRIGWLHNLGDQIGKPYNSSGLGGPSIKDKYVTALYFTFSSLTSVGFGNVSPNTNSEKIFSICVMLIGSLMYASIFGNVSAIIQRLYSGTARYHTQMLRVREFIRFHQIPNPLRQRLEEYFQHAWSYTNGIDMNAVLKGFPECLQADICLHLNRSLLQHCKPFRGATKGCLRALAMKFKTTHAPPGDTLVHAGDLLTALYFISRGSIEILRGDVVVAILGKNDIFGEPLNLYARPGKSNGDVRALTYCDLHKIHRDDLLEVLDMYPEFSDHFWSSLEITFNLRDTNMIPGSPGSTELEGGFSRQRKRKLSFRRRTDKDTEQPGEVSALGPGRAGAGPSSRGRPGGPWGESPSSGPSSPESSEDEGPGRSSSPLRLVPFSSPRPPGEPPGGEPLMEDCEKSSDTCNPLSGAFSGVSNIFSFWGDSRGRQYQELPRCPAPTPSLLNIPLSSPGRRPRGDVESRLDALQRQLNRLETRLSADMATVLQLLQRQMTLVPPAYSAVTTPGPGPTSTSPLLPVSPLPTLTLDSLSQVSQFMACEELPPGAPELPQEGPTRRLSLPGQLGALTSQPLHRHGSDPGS
T1 sequence (Q12809 whole entry): as above

Row | Compound | IC50 (Leishmania donovani [1]) [µM] | remaining at 32 min, 20 µM [2] [%] | remaining at 32 min, 20 µM [3] [%] | IC50 (Leishmania donovani [5]) [µM] | IC50 (RAW264.7) [µM] | IC50 (Leishmania amazonensis [6]) [µM] | IC50 (Leishmania major) [µM] | IC50 at 72 h [7] [µM] | viability at up to 125 µM [8] [%] | IC50 (Leishmania braziliensis [9]) [µM] | IC25 [10] [µM] | IC50 (Leishmania braziliensis [11]) [µM] | selectivity ratio [12] | IC50 at 72 h [13] [µM] | IC50 (Leishmania amazonensis [14]) [µM] | activity at 0.5 h, 6 µM (hERG (KCNH2) [15]) [%] | IC50 (Leishmania donovani [16]) [µM] | IC50 (Leishmania donovani [17]) [µM] | further results
1 | CSc1ccc(CCc2ncc([N+](=O)[O-])n2CCO)cc1 | > 20 | 76.8 | 20.5 | > 20 | > 100 | > 20 | > 20 | > 100 | > 50 | > 20 | 6 |  |  |  |  |  |  |  | inhibition at 0.5 h, 100 µM (hERG (KCNH2) [4]): 100%
2 | CSc1ccc(OCC2Cn3cc([N+](=O)[O-])nc3O2)cc1 (racemic) | 0.4 | 90.4 | 55.8 | 1 | > 100 | 1.8 | 3.4 | > 100 | > 50 | 1.5 | 2.9 | 0.7 | > 250 | > 100 | 0.7 | 81 | 0.3 | 0.4 | Activity (Leishmania donovani [18]): Active
3 | C[S+]([O-])c1ccc(OCC2Cn3cc([N+](=O)[O-])nc3O2)cc1 (racemic) | 7.1 | 100 | 100 | 10.2 | > 100 | > 20 | > 20 | > 100 | 56 | > 20 | 30.1 |  |  |  |  |  |  |  | Activity [19]: 40.8%; inhibition (INH) [20]: Not_active; Activity [21]: 58%
4 | CCCCCCCCCCCCCCCCOP(=O)([O-])OCC[N+](C)(C)C [MILTEFOSINE] | > 40 |  |  | 6.9 | 9.9 | 22 | 7 | 81.5 |  | 17.8 |  | 3.2 |  | > 40 | 9.6 |  | 2.7 | > 20 | Activity (Leishmania donovani [22]): inactive
5 | CSc1ccc(OCc2nccn2C)cc1 | > 20 | 100 | 100 | > 20 | > 91.1 | > 20 | > 20 | > 100 | > 50 | > 20 | 34.5 |  |  |  |  |  |  |  | activity at 0.5 h, 25 µM (hERG (KCNH2) [23]): 83%
6 | CSc1ccc(OC[C@H]2Cn3cc([N+](=O)[O-])nc3O2)cc1 | 0.4 | 92.1 | 64.7 | 1.1 | > 95.3 | 1.9 | 5.7 | > 100 | > 50 | 1.4 | 3.1 | 1 | > 143 | > 86 | 0.7 | 46 | 0.4 | 0.6 | 
7 | CSc1ccc(OC[C@@H]2Cn3cc([N+](=O)[O-])nc3O2)cc1 | 0.5 | 97 | 67.5 | 1.1 | > 68.5 | 1.2 | 3.1 | > 92.2 | > 50 | 1.4 | > 6.2 | 0.5 | > 220 | > 88 | 0.6 | 87 | 0.4 | 0.4 | Activity (Leishmania donovani [18]): Active
8 | Cn1c([N+](=O)[O-])cnc1COc1ccc(S(C)(=O)=O)cc1 [FEXINIDAZOLE SULFONE] | 5.6 | 100 | 100 | 3.8 | > 100 | 9.4 | 1.7 | > 100 | > 50 | 5.9 | 42.2 |  |  |  |  |  |  |  | Activity [24]: Non-toxic; Activity [25]: Non-toxic
